Here are results for 20 molecules from ChEMBL document CHEMBL1126110, “Antirhinoviral activity of heterocyclic analogs of Win 54954” (1992).

≈ marks a conversion by molar mass, not a printed value. Calls of active or inactive are those of the source. The calls are words filed in the database; no cut-off is given here.

Test [1] deals with Human rhinovirus sp. The experiment in a line: (§1) In vitro inhibition of 80% of the serotypes. In kind it is functional. A digest of the protocol:
(§2)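 Fifteen rhinovirus serotypes (HRV-14 plus 14 more) were each run in a plaque reduction assay in HeLa-Ohio cells. The MIC for each serotype was the μM concentration giving 50% plaque reduction. MIC80 is the concentration that inhibited 80% of the serotypes tested.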

Test [2] has as its system rhinovirus B14. In words: Minimum inhibitory concentration in vitro against HRV-14 in a plaque reduction assay. Particulars: Rhinovirus B. In kind it is functional, human rhinovirus type 14. Put shortly:
(§3)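 Plaque reduction assay in HeLa-Ohio cells. MIC is the concentration (μM) that cut plaque number by 50%.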
Background: Plaque reduction counts the foci of infection that form in a cell layer.

Test [3] has as its system rhinovirus B14. The experiment in a line: Minimum inhibitory concentration in vitro against HRV-14 in a plaque reduction assay; NA=Not active. In kind it is functional, organism-based. The conditions noted are these: human rhinovirus type 14. A digest of the protocol: as §3
The subject of test [4] is Human rhinovirus sp. Described as §1. The format is functional. A digest of the protocol: as §2
This is another data set of the same source.

Test [5] concerns rhinovirus A2. In words: (§4) Minimum inhibitory concentration against human rhinovirus serotype 2. The format is functional. Particulars: Rhinovirus A. A digest of the protocol: as §3
Another test relates to rhinovirus A67. The experiment in a line: Minimum inhibitory concentration against human rhinovirus serotype 67. In kind it is functional. Particulars: Rhinovirus A. A digest of the protocol: as §3
The subject of a further test is rhinovirus B6. The experiment in a line: Minimum inhibitory concentration against human rhinovirus serotype 6. The format is functional. The conditions noted are these: Rhinovirus B. A digest of the protocol: as §3
The test system of the next test is rhinovirus A30. In words: Minimum inhibitory concentration against human rhinovirus serotype 30. The format is functional. Particulars: Rhinovirus A. Put shortly:
as §3

The subject of test [6] is rhinovirus A2. Described as §4. In kind it is functional. The conditions noted are these: Rhinovirus A. A digest of the protocol:
as §3
This is another data set of the same source.

The test system of test [7] is rhinovirus B14. The experiment in a line: Minimum inhibitory concentration against human rhinovirus serotype 14. The conditions noted are these: Rhinovirus B. In kind it is functional. A digest of the protocol: as §3
The test system of a further test is rhinovirus A1B. The experiment in a line: Minimum inhibitory concentration against human rhinovirus serotype 1B. Particulars: Rhinovirus A. The format is functional. Put shortly:
as §3

Another test relates to rhinovirus A25. The experiment in a line: Minimum inhibitory concentration against human rhinovirus serotype 25. The format is functional. The conditions noted are these: Rhinovirus A. A digest of the protocol: as §3
Another test concerns Human rhinovirus 1A. The experiment in a line: Minimum inhibitory concentration against human rhinovirus serotype 1A. The format is functional. Put shortly:
as §3

The test system of another test is rhinovirus A22. In words: Minimum inhibitory concentration against human rhinovirus serotype 22. The format is functional. The conditions noted are these: Rhinovirus A. A digest of the protocol:
as §3

For another test, the system named is rhinovirus B86. In words: Minimum inhibitory concentration against human rhinovirus serotype 86. The format is functional. The conditions noted are these: Rhinovirus B. A digest of the protocol:
as §3

For a further test, the system named is rhinovirus A89. The experiment in a line: Minimum inhibitory concentration against human rhinovirus serotype 89. The format is functional. Particulars: Rhinovirus A. A digest of the protocol: as §3
The subject of the next test is rhinovirus A15. In words: Minimum inhibitory concentration against human rhinovirus serotype 15. The conditions noted are these: Rhinovirus A. In kind it is functional. A digest of the protocol: as §3
A further test has as its system rhinovirus A41. The experiment in a line: Minimum inhibitory concentration against human rhinovirus serotype 41. In kind it is functional. Particulars: Rhinovirus A. Put shortly: as §3
The test system of a further test is rhinovirus A50. The experiment in a line: Minimum inhibitory concentration against human rhinovirus serotype 50. In kind it is functional. Particulars: Rhinovirus A. Put shortly: as §3
For the next test, the system named is rhinovirus A21. In words: Minimum inhibitory concentration against human rhinovirus serotype 21. In kind it is functional. The conditions noted are these: Rhinovirus A. Put shortly: as §3

As for `Cc1cc(CCCCCOc2c(Cl)cc(-c3ncco3)cc2Cl)on1`, the MIC80 in the test with Human rhinovirus sp. [1] stood at 1.71 µM (≈ 0.652 µg/mL). Moreover, in the test on rhinovirus B14 [2], the MIC is 1.83 µM (≈ 0.698 µg/mL).
As for `Cc1cc(CCCCCOc2c(Cl)cc(-c3nc(C)c(C)o3)cc2Cl)on1`, in the test on Human rhinovirus sp. [1], the MIC80 is 1.3 µM (≈ 0.532 µg/mL). In the test on rhinovirus B14 [2], this molecule returned an MIC of 2.79 µM (≈ 1.14 µg/mL).
In the case of `Cc1cc(CCCCCOc2c(Cl)cc(-c3nc(C)c(C)s3)cc2Cl)on1`, the MIC80 in the test with Human rhinovirus sp. [1] turned out to be 2.14 µM (≈ 0.91 µg/mL). This molecule had an MIC with rhinovirus B14 [2] of 2.59 µM (≈ 1.1 µg/mL).
For the molecule `Cc1cc(CCCCCOc2c(Cl)cc(-c3ccsc3)cc2Cl)on1`, the MIC80 in the test on Human rhinovirus sp. [1] came out at 2.88 µM (≈ 1.14 µg/mL). In addition, the MIC result in the test with rhinovirus B14 [3] is “inactive”.
For the molecule `Cc1cc(CCCCCOc2c(Cl)cc(-c3nnnn3C)cc2Cl)on1`, the MIC80 in the test on Human rhinovirus sp. [1] and in the test with Human rhinovirus sp. [4] was 7.02 µM (≈ 2.78 µg/mL) throughout. The same molecule returned an MIC in the test on rhinovirus B14 [2] of 2.04 µM (≈ 0.808 µg/mL).
The molecule `Cc1cc(CCCCCOc2c(Cl)cc(-c3cccnc3)cc2Cl)on1` yielded an MIC against rhinovirus B14 [2] of 6.6 µM (≈ 2.58 µg/mL).
On the same count and under the same terms, to `Cc1cc(CCCCCOc2c(Cl)cc(-c3ccncc3)cc2Cl)on1` belongs 0.97 µM (≈ 0.38 µg/mL).
`Cc1cc(CCCCCOc2c(Cl)cc(-c3ccccn3)cc2Cl)on1` showed an MIC80 in the test on Human rhinovirus sp. [1] of 1.38 µM (≈ 0.54 µg/mL). This molecule also had an MIC in the test with rhinovirus B14 [2] of 6.64 µM (≈ 2.6 µg/mL).
On the same counts, the results for `Cc1cc(CCCCCOc2c(Cl)cc(-c3ccc(C)o3)cc2Cl)on1` are 1.27 µM (≈ 0.501 µg/mL) and 2.64 µM (≈ 1.04 µg/mL).
The matching figures for `Cc1cc(CCCCCOc2c(Cl)cc(-c3cccc(C)n3)cc2Cl)on1`: 1.93 µM (≈ 0.782 µg/mL) and 5.88 µM (≈ 2.38 µg/mL).
`Cc1cc(CCCCCOc2c(Cl)cc(-c3cnco3)cc2Cl)on1`: the MIC80 with Human rhinovirus sp. [1] came out at 2.24 µM (≈ 0.854 µg/mL). This molecule showed an MIC against rhinovirus B14 [2] of 12.8 µM (≈ 4.86 µg/mL).
As for `Cc1cc(CCCCCOc2c(Cl)cc(-c3nnn(C)n3)cc2Cl)on1`, the MIC against rhinovirus A2 [5] came to 0.025 µM (≈ 0.00991 µg/mL); against rhinovirus A67, 0.18 µM (≈ 0.0713 µg/mL); in the test on rhinovirus B6, 0.23 µM (≈ 0.0911 µg/mL); against rhinovirus A30, 0.23 µM (≈ 0.0911 µg/mL); against rhinovirus A2 [6] it was 0.025 µM (≈ 0.00991 µg/mL); in the test with rhinovirus B14 [7], 0.38 µM (≈ 0.151 µg/mL). The MIC is 0.05 µM (≈ 0.0198 µg/mL) in the test on rhinovirus A1B; 0.08 µM (≈ 0.0317 µg/mL) against rhinovirus A25; 0.38 µM (≈ 0.151 µg/mL) in the test with Human rhinovirus 1A; 0.008 µM (≈ 0.00317 µg/mL) in the test with rhinovirus A22; 0.38 µM (≈ 0.151 µg/mL) against rhinovirus B14 [2]; 0.24 µM (≈ 0.0951 µg/mL) in the test on rhinovirus B86. For the same molecule, the MIC against rhinovirus A89 was 0.01 µM (≈ 0.00396 µg/mL); in the test with rhinovirus A15, 0.25 µM (≈ 0.0991 µg/mL); in the test with rhinovirus A41, 0.63 µM (≈ 0.25 µg/mL); against rhinovirus A50 it was 0.06 µM (≈ 0.0238 µg/mL); against rhinovirus A21, 0.02 µM (≈ 0.00793 µg/mL). In the test on Human rhinovirus sp. [1], this molecule came in with an MIC80 of 0.25 µM (≈ 0.0991 µg/mL).
For `Cc1cc(CCCCCOc2c(Cl)cc(-c3cccs3)cc2Cl)on1`, the MIC80 in the test on Human rhinovirus sp. [1] worked out at 1.11 µM (≈ 0.44 µg/mL). Also, in the test on rhinovirus B14 [2], the MIC stood at 7.32 µM (≈ 2.9 µg/mL).
For the molecule `Cc1cc(CCCCCOc2c(Cl)cc(C3=NCCO3)cc2Cl)on1` [WIN-54954], the MIC was determined as 0.023 µM (≈ 0.00882 µg/mL) in the test with rhinovirus A2 [5]; 0.18 µM (≈ 0.069 µg/mL) with rhinovirus A67; 0.23 µM (≈ 0.0882 µg/mL) in the test on rhinovirus B6; 0.09 µM (≈ 0.0345 µg/mL) in the test with rhinovirus A30; 1.2 µM (≈ 0.46 µg/mL) in the test with rhinovirus B14 [7]; 0.17 µM (≈ 0.0652 µg/mL) against rhinovirus A1B. In addition, the MIC with rhinovirus A25 was 0.29 µM (≈ 0.111 µg/mL); against Human rhinovirus 1A, 2.51 µM (≈ 0.962 µg/mL); against rhinovirus A22, 0.02 µM (≈ 0.00767 µg/mL); in the test with rhinovirus B14 [2], 1.2 µM (≈ 0.46 µg/mL); in the test with rhinovirus B86, 0.21 µM (≈ 0.0805 µg/mL); in the test with rhinovirus A89, 0.02 µM (≈ 0.00767 µg/mL). The MIC came to 0.41 µM (≈ 0.157 µg/mL) against rhinovirus A15, 0.89 µM (≈ 0.341 µg/mL) against rhinovirus A41, 0.06 µM (≈ 0.023 µg/mL) against rhinovirus A50 and 0.02 µM (≈ 0.00767 µg/mL) with rhinovirus A21. In the test on Human rhinovirus sp. [1], the MIC80 stood at 0.33 µM (≈ 0.126 µg/mL).
`Cc1cc(CCCCCOc2c(Cl)cc(-c3cccn3C)cc2Cl)on1`: the MIC entry in the test with rhinovirus B14 [3] is “inactive”.
On to `Cc1cc(CCCCCOc2c(Cl)cc(-c3ccc(C)s3)cc2Cl)on1`, for which, in the test with Human rhinovirus sp. [1], the MIC80 was 1.71 µM (≈ 0.702 µg/mL). Besides, in the test on rhinovirus B14 [2], the MIC stood at 5.2 µM (≈ 2.13 µg/mL).
In the test with Human rhinovirus sp. [1], `Cc1cc(CCCCCOc2c(Cl)cc(-c3ccoc3)cc2Cl)on1` had an MIC80 of 2.9 µM (≈ 1.1 µg/mL). Besides, the MIC result with rhinovirus B14 [3] is “inactive”.
Consider `Cc1cc(CCCCCOc2c(Cl)cc(C3=NCCC3)cc2Cl)on1`, for which, in the test on rhinovirus B14 [3], the MIC result is “inactive”.
With `Cc1cc(CCCCCOc2c(Cl)cc(-c3ccc(Cl)s3)cc2Cl)on1`, in the test with Human rhinovirus sp. [1], the MIC80 came out at 3.13 µM (≈ 1.35 µg/mL). For the same molecule, in the test on rhinovirus B14 [2], the MIC amounted to 5.3 µM (≈ 2.28 µg/mL).
The matching figures for `Cc1cc(CCCCCOc2c(Cl)cc(-c3ccco3)cc2Cl)on1`: 1.05 µM (≈ 0.399 µg/mL) and 0.71 µM (≈ 0.27 µg/mL).
